The source of these data is ChEMBL document CHEMBL1138547, “Synthesis, biological evaluation and 2D-QSAR analysis of benzoxazoles as antimicrobial agents” (2009).

In brackets after ≈: the same amount, converted by molar mass.

Common to all, as to format: functional
The subject of experiment [1] is Bacillus subtilis. Description: Antimicrobial activity against Bacillus subtilis ATCC 6633 after 24 hrs. As to conditions: for MIC: Bacillus subtilis, ATCC 6633, 24 h. A digest of the protocol:
(§1)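 MIC by twofold serial dilution in Mueller-Hinton broth (MHB); MHB also used to dilute the bacterial suspension. Wells held 10^3 cfu/ml bacteria after inoculation. Controls: 80% DMSO, 20% EtOH, methanol, DMSO, PBS, organism alone and medium alone. Triplicate in each run. MIC taken as the lowest concentration completely inhibiting macroscopic growth.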

Experiment [2] concerns Klebsiella pneumoniae. Description: Antimicrobial activity against Klebsiella pneumoniae RSHM 574 after 24 hrs. The following applies: RSHM 574, 24 h. A digest of the protocol:
as §1

Experiment [3] relates to Klebsiella pneumoniae. Description: Antimicrobial activity against multidrug-resistant Klebsiella pneumoniae after 24 hrs. A digest of the protocol:
(§2)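 Twofold serial broth dilution in Mueller-Hinton broth. MHB was used both to dilute the bacterial suspension and for the twofold compound dilutions, giving 10^3 cfu/ml bacteria per well after inoculation. Solvent, medium and organism-only wells served as controls. Each organism was run in triplicate.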

Experiment [4] deals with Escherichia coli. Description: Antimicrobial activity against Escherichia coli ATCC 25922 after 24 hrs. The following applies: ATCC 25922, 24 h. An outline of the steps: as §1
The subject of experiment [5] is Escherichia coli. In words: Antimicrobial activity against multidrug-resistant Escherichia coli after 24 hrs. A digest of the protocol:
as §2

The test system of another experiment is Pseudomonas aeruginosa. In words: Antimicrobial activity against Pseudomonas aeruginosa ATCC […] after 24 hrs. A digest of the protocol:
as §1

The subject of experiment [6] is Bacillus subtilis. In words: Antimicrobial activity against ceftriazone-resistant Bacillus subtilis after 24 hrs. A digest of the protocol:
as §2

For experiment [7], the system named is Staphylococcus aureus. In words: Antimicrobial activity against Staphylococcus aureus ATCC 25923 after 24 hrs. The following applies: ATCC 25923, 24 h. An outline of the steps:
as §2

Experiment [8] relates to Staphylococcus aureus. Description: Antimicrobial activity against multidrug-resistant Staphylococcus aureus after 24 hrs. An outline of the steps: as §2
The subject of experiment [9] is Candida albicans. Description: Antimicrobial activity against Candida albicans ATCC 10231 after 24 to 48 hrs. An outline of the steps: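 Twofold serial dilution following CLSI M27-A. Yeast suspension made at 10^4 cfu/ml by diluting a fresh culture at McFarland 0.5 (10^6 cfu/ml). Inoculated into the diluted compound, incubated at 35 °C in a humid chamber, read after 48 h. Triplicate in each run. MIC is the lowest concentration completely inhibiting macroscopic growth.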

Experiment [10] relates to Candida albicans. Description: Antimicrobial activity against multidrug-resistant Candida albicans isolates after 24 to 48 hrs. A digest of the protocol:
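Yeast broth microdilution following CLSI M27-A, with Sabouraud dextrose medium noted for antifungal assays. Fresh cultures at McFarland 0.5 (10^6 cfu/ml) were diluted to 10^4 cfu/ml and inoculated into twofold compound dilutions. Trays were incubated at 35 °C in a humid chamber and read at 48 h, in triplicate. MIC was the lowest concentration giving complete macroscopic growth inhibition.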

The term MIC denotes the lowest concentration that inhibits growth of the organism. A low value points to greater potency. With `COc1ccccc1-c1nc2ccc(C)cc2o1`, in the experiment with Bacillus subtilis [1], the “log(1/C)” value amounted to 3.981 and the MIC came out at 25 mg/L (≈ 104 µM).

With `Cc1ccc(-c2nc3cc(C)ccc3o2)c(C)c1`, the “log(1/C)” value in the experiment with Bacillus subtilis [1] is 3.977.

In the case of `Cc1ccc2oc(-c3ccc(Cl)cc3)nc2c1`, in the experiment on Bacillus subtilis [1], the “log(1/C)” value was found to be 4.29 and the MIC is 12.5 mg/L (≈ 51.3 µM).

Consider `Cc1ccc2oc(-c3ccccc3F)nc2c1`, for which, in the experiment with Bacillus subtilis [1], the “log(1/C)” value was 3.959 and the minimal inhibitory concentration (MIC) came to 25 mg/L (≈ 110 µM).

`Cc1ccc2oc(-c3ccc(Br)cc3)nc2c1`: in the experiment on Bacillus subtilis [1], the “log(1/C)” value stood at 4.363 and 12.5 mg/L (≈ 43.4 µM) was the least that counted as inhibitory (MIC).

Take `Cc1ccc2nc(-c3ccc(Br)cc3)oc2c1`: in the experiment with Bacillus subtilis [1], the “log(1/C)” value amounted to 4.363 and the minimal inhibitory concentration (MIC) amounted to 12.5 mg/L (≈ 43.4 µM).

Turning to `Cc1ccc2oc(-c3ccc([N+](=O)[O-])cc3)nc2c1`, in the experiment on Bacillus subtilis [1], the “log(1/C)” value is 4.609 and the MIC was determined as 6.25 mg/L (≈ 24.6 µM).

With `Cc1ccc2oc(-c3ccccc3[N+](=O)[O-])nc2c1`, in the experiment on Bacillus subtilis [1], the “log(1/C)” value was determined as 4.007 and the MIC was determined as 25 mg/L (≈ 98.3 µM).

Regarding `Cc1ccc2oc(-c3ccccc3Cl)nc2c1`, in the experiment on Bacillus subtilis [1], the “log(1/C)” value came to 3.989 and the lowest concentration to inhibit growth (MIC) was 25 mg/L (≈ 103 µM).

In the case of `CC1(C)S[C@@H]2[C@H](NC(=O)[C@H](N)c3ccccc3)C(=O)N2[C@H]1C(=O)O.O.O.O` [AMPICILLIN TRIHYDRATE], the MIC amounted to 2 mg/L in the experiment with Klebsiella pneumoniae [2]; 256 mg/L with Klebsiella pneumoniae [3]; 8 mg/L in the experiment on Escherichia coli [4]; 256 mg/L against Escherichia coli [5]; 4100 mg/L against Pseudomonas aeruginosa; 0.25 mg/L against Bacillus subtilis [1]. Also, the MIC in the experiment with Bacillus subtilis [6] worked out at 8 mg/L; in the experiment on Staphylococcus aureus [7], 0.03 mg/L; against Staphylococcus aureus [8], 2 mg/L.

Turning to `Cc1ccc2oc(-c3ccc(Cl)cc3Cl)nc2c1`, in the experiment on Bacillus subtilis [1], the “log(1/C)” value is recorded as 4.046 and 25 mg/L (≈ 89.9 µM) was the least that counted as inhibitory (MIC).

For `C[C@@H]1[C@H](O)[C@@H](C)/C=C/C=C/C=C/C=C/C=C/C=C/C=C/[C@H](O[C@@H]2O[C@H](C)[C@@H](O)[C@H](N)[C@@H]2O)C[C@@H]2O[C@](O)(C[C@@H](O)C[C@@H](O)[C@H](O)CC[C@@H](O)C[C@@H](O)CC(=O)O[C@H]1C)C[C@H](O)[C@H]2C(=O)O` [AMPHOTERICIN B], the MIC in the experiment with Candida albicans [9] and with Candida albicans [10] was 1 mg/L (≈ 1.08 µM) in each case.

As for `COc1ccc(-c2nc3cc(C)ccc3o2)c(OC)c1`, the “log(1/C)” value with Bacillus subtilis [1] came out at 4.032.

Take `Cc1ccc(-c2nc3ccc(C)cc3o2)c(C)c1`: in the experiment with Bacillus subtilis [1], the “log(1/C)” value worked out at 3.676 and 50 mg/L (≈ 211 µM) was the least that counted as inhibitory (MIC).

On to `CC1COc2c(N3CCN(C)CC3)c(F)cc3c(=O)c(C(=O)O)cn1c23` (stereo unspecified) [OFLOXACIN], for which the MIC with Klebsiella pneumoniae [2] was 0.25 mg/L (≈ 0.692 µM); against Klebsiella pneumoniae [3], 64 mg/L (≈ 177 µM); against Escherichia coli [4] it was 0.125 mg/L (≈ 0.346 µM); in the experiment on Escherichia coli [5] it was 32 mg/L (≈ 88.6 µM); against Pseudomonas aeruginosa, 8 mg/L (≈ 22.1 µM); in the experiment with Bacillus subtilis [1], 0.125 mg/L (≈ 0.346 µM). Moreover, the values for the MIC against Bacillus subtilis [6], with Staphylococcus aureus [7] and with Staphylococcus aureus [8] were 32 mg/L (≈ 88.6 µM), 0.25 mg/L (≈ 0.692 µM) and 2 mg/L (≈ 5.53 µM), respectively.

As for `Cc1ccc2nc(-c3ccccc3Cl)oc2c1`, the “log(1/C)” value with Bacillus subtilis [1] came to 3.989.

Take `CO[C@H]1/C=C/O[C@@]2(C)Oc3c(C)c(O)c4c(O)c(c(/C=N/N5CCN(C)CC5)c(O)c4c3C2=O)NC(=O)/C(C)=C\C=C\[C@H](C)[C@H](O)[C@@H](C)[C@@H](O)[C@@H](C)[C@H](OC(C)=O)[C@@H]1C` [RIFAMPIN]: the MIC is 16 mg/L (≈ 19.4 µM) with Klebsiella pneumoniae [2]; 256 mg/L (≈ 311 µM) against Klebsiella pneumoniae [3]; 8 mg/L (≈ 9.72 µM) against Escherichia coli [4]; 64 mg/L (≈ 77.8 µM) against Escherichia coli [5]; 32 mg/L (≈ 38.9 µM) against Pseudomonas aeruginosa; 256 mg/L (≈ 311 µM) in the experiment with Bacillus subtilis [6]. For the same compound, the figures for the minimal inhibitory concentration (MIC) against Staphylococcus aureus [7] and against Staphylococcus aureus [8] were 0.5 mg/L (≈ 0.608 µM) and 8 mg/L (≈ 9.72 µM), respectively.
